# Measurements: ChEMBL document CHEMBL1158082, “Cytotoxic hypothemycin analogues from Hypomyces subiculosus” (J Nat Prod, 2006)
# Assays:
# Type in all cases: functional, cell-based
# SK-OV-3 = assay: Cytotoxicity against human SKOV3 cells
# Procedure, shortened: (§1)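 Cells were kept in McCoy's 5A with 10% FBS and 2 mM L-glutamine at 37 °C and 5% CO2. About 4000 cells per well were plated and left to adhere overnight. Compounds from 50 mM DMSO stocks were diluted in medium (dilution series 100 µM to 0.1 pM, before addition) and added in duplicate. After 72 h, viability was read by CellTiter-Glo luminescence at room temperature.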
# COLO-829 = assay: Cytotoxicity against human COLO829 cells; procedure, shortened: as §1
# HT-29 = assay: Cytotoxicity against human HT-29 cells; procedure, shortened: as §1
Structure (SMILES),IC50 (SK-OV-3) [µM],IC50 (COLO-829) [µM],IC50 (HT-29) [µM]
COc1cc(O)c2c(c1)[C@H]1O[C@@H]1CCCC(=O)CCC[C@H](C)OC2=O,> 100,,
C[C@H]1C/C=C/[C@@H](O)[C@@H](O)CC[C@H]2O[C@@H]2c2cc(O)cc(O)c2C(=O)O1,> 100,> 100,> 100
C[C@H]1C/C=C\C(=O)[C@@H](O)[C@@H](O)C[C@H]2O[C@@H]2c2cc(O)cc(O)c2C(=O)O1,1.8,0.038,0.1
COc1cc(O)c2c(c1)[C@H]1O[C@@H]1C[C@H](O)[C@H](O)C(=O)/C=C\C[C@H](C)OC2=O [HYPOTHEMYCIN],5.9,0.07,0.15
